In ChEMBL document CHEMBL4814053, “Inhibitors of heat shock protein 70 (Hsp70) with enhanced metabolic stability reduce tau levels” (Bioorg Med Chem Lett, 2021):
Active and inactive are the calls of the source. The rule behind the calls is not given here.

Key:
[1] = Metabolic stability in mouse liver microsomes assessed as parent compound remaining after 30 mins; assay type: ADME, Microsome; details: for remaining at 0.5 h: liver microsomes, read-out: Stabilty; for Stabilty: microsomes, 0.5 h
Method in brief: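 Compound incubated with mouse liver microsomes for 30 minutes at 37 °C, with dextromethorphan as positive control. Read-out is the percentage of unmodified compound remaining at 30 min.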

[2] = Metabolic stability in mouse liver microsomes assessed as half life; assay type: ADME, Microsome; details: for half-life: liver microsomes
Method in brief: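 Half-life in mouse liver microsome assays was calculated from the amount of compound remaining over time, with dextromethorphan as positive control.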

[3] = system: SH-SY5Y; test: Induction of heat shock response in human SH-SY5Y cells assessed as effect on HSP72 expression at 3 to 30 uM incubated for 24 hrs by Western blot analysis; assay type: cell-based; details: dose 3-30 µM
Method in brief: (§1)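 Cells treated for 24 h at the indicated concentrations, then lysed; total tau, Hsp72 and Hsp90 levels analyzed by Western blot. HeLaC3 cells over-express 0N4R tau. SH-SY5Y cells express tau at physiological levels.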

[4] = system: SH-SY5Y; test: Inhibition of HSP70 in human SH-SY5Y cells assessed as degradation of tau at 3 to 30 uM incubated for 24 hrs by Western blot analysis relative to control; assay type: cell-based; details: dose 3-30 µM; method in brief: as §1
[5] = Induction of heat shock response in human HeLa C3 cells assessed as effect on HSP90 expression at 3 to 30 uM incubated for 24 hrs by Western blot analysis; assay type: cell-based; details: hela c3, 24 h, dose 3-30 µM; method in brief: as §1
[6] = Induction of heat shock response in human HeLa C3 cells assessed as effect on HSP72 expression at 3 to 30 uM incubated for 24 hrs by Western blot analysis; assay type: cell-based; details: hela c3, 24 h, dose 3-30 µM; method in brief: as §1
[7] = system: HeLa C3; test: Inhibition of HSP70 in human HeLa C3 cells assessed as degradation of tau at >10 uM incubated for 24 hrs by Western blot analysis; assay type: cell-based; details: dose microM >10, time 24.0 hrs; method in brief: as §1
[8] = system: SH-SY5Y; test: Induction of heat shock response in human SH-SY5Y cells assessed as effect on HSP90 expression at 3 to 30 uM incubated for 24 hrs by Western blot analysis; assay type: cell-based; details: dose 3-30 µM; method in brief: as §1

## CCn1c(=O)/c(=C2\Sc3c(F)cccc3N2C)s/c1=C\c1ccccn1
[1]
  remaining at 0.5 h: 12%

## CCn1c(=O)/c(=C2\Sc3ccc(F)cc3N2C)s/c1=C\c1ccncc1
[1]
  remaining at 0.5 h: 23%

## CCn1c(=O)/c(=C2\Sc3cccc(F)c3N2C)s/c1=C\c1ccccn1
[1]
  remaining at 0.5 h: 12%

## CCn1c(=O)/c(=C2\Sc3cccc(Cl)c3N2C)s/c1=C\c1ccncc1
[1]
  Stabilty: Nd(Insoluble)

## CCn1c(=O)/c(=C2\Sc3ccccc3N2C)s/c1=C\c1ccccn1
[1]; BLD = below limit of detection
  Stabilty: Bld
[2]
  half-life: < 3 min

## CCn1c(=O)/c(=C2\Sc3cccc(Cl)c3N2C)s/c1=C\c1ccccn1
[1]
  remaining at 0.5 h: 38%
[2]
  half-life: 23 min

## CCn1c(=O)/c(=C2\Sc3cccc(F)c3N2C)s/c1=C\c1ccncc1
[1]
  remaining at 0.5 h: 33%

## CCn1c(=O)/c(=C2\Sc3ccccc3N2C)s/c1=C\c1ccncc1
[1]
  remaining at 0.5 h: 6%

## CCn1c(=O)/c(=C2\Sc3cc(Cl)ccc3N2C)s/c1=C\c1ccncc1
[1]
  remaining at 0.5 h: 39%
[2]
  half-life: 22 min

## CCn1c(=O)/c(=C2\Sc3ccc(F)cc3N2C)s/c1=C\c1ccccn1
[1]
  remaining at 0.5 h: 19%

## CCn1c(=O)/c(=C2\Sc3cc(Cl)ccc3N2C)s/c1=C\c1ccccn1
[1]
  remaining at 0.5 h: 13%

## CCn1c(=O)/c(=C2\Sc3cc(F)ccc3N2C)s/c1=C\c1ccncc1
[1]
  remaining at 0.5 h: 13%

## CCn1c(=O)/c(=C2\Sc3cc(F)ccc3N2C)s/c1=C\c1ccccn1
[1]
  remaining at 0.5 h: 5%

## CCn1c(=O)/c(=C2\Sc3ccc(Cl)cc3N2C)s/c1=C\c1ccccn1
[1]
  remaining at 0.5 h: 37%
[2]
  half-life: 17 min

## CCn1c(=O)/c(=C2\Sc3ccc(Cl)cc3N2C)s/c1=C\c1ccncc1
[1]
  remaining at 0.5 h: 52%
[3]
  Activity: Non-Toxic
[4]
  inhibition: 80%
[5]
  Activity: Non-Toxic
[6]
  Activity: Non-Toxic
[7]
  inhibition: Active
[2]; microsomes
  t1/2: 36 min
[8]
  Activity: Non-Toxic

## COc1ccc2c(c1)[C@]13CCCC[C@@H]1[C@H](C2)N(C)CC3 [DEXTROMETHORPHAN]
[2]
  half-life: 25 min

## CCn1c(=O)/c(=C2\Sc3c(F)cccc3N2C)s/c1=C\c1ccncc1
[1]
  remaining at 0.5 h: 30%

## CCn1c(=O)/c(=C2\Sc3c(Cl)cccc3N2C)s/c1=C\c1ccccn1
[1]
  remaining at 0.5 h: 17%

## CCn1c(=O)/c(=C2\Sc3c(Cl)cccc3N2C)s/c1=C\c1ccncc1
[1]
  Stabilty: Nd(Insoluble)
